CHO parental Ca = ATP-evoked calcium signal inhibitors, parental CHO, primary screen, counter-screen for OX1R antagonist project, cell-based, fluorescence, Fluo-8 calcium dye | 330,000 tested, 0.63% active | parental CHO-K1, ATP-induced calcium, Fluo-8 fluorescence | inhibition, % at 5.6 µM;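 active = inhibition above that plate's mean sample inhibition plus 3 SD, cut at about 26% in these data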;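 also: 0% = ATP-challenged DMSO wells and 100% = DMSO wells without ATP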
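Measured by: calcium-sensitive Fluo-8 fluorescence / Test system: CHO parental line / Controls: ATP-challenged DMSO wells low, unchallenged DMSO wells high / Measure: % inhibition / Compound: single nominal dose of 5.6 µM per compound / Replicates: single well per compound, no replicates / Reagent: ATP as calcium-mobilizing challenge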
OX1R antag-1 = OX1R (HCRTR1) antagonists, primary screen, fluorescence, CHO/OX1R cells, Fluo-8 calcium, orexin A; 330,000 tested, 0.43% active; Fluo-8 calcium fluorescence; inhibition, % at 5 µM; AID 434989, 2010;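 active = inhibition above its plate's threshold, mean inhibition of all tested compounds on the plate plus 3 SD, cut at about 37% in these data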;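 also: 0% = orexin A challenge wells and 100% = SB-334867-A antagonist wells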
Target sequence (O43613 whole entry, looked up): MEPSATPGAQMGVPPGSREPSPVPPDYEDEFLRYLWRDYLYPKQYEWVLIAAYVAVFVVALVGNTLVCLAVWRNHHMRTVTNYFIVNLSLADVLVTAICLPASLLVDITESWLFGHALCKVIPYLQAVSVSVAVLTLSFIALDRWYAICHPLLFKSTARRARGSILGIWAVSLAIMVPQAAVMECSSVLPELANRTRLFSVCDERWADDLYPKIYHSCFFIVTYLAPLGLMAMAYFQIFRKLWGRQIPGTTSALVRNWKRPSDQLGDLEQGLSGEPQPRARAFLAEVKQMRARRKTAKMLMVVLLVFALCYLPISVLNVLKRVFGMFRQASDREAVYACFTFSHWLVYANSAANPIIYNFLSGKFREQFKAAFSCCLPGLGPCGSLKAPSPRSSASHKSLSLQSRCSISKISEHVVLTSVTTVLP
GPR7 antag = GPR7 receptor antagonists, primary screen, cell-based, fluorescence, single concentration; inhibition, % at 4.4 µM; 290,000 tested, 1.1% active; AID 1861, 2009; GPR7-expressing cells, fluorescence antagonist assay; in the data active = inhibition above about 16%, passing the limit was not always enough;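 also: cells stimulated with the agonist NPW; 0% = agonist with vehicle and 100% = vehicle without agonist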
OX1R antag-2 = antagonists of human orexin 1 receptor (OX1R); Orexin/Hypocretin receptor type 1 (Homo sapiens), O43613; OX1R-expressing cells, FRET antagonist read-out; inhibition, % at 6.6 µM; 330,000 tested, 1.8% active; in the data active = inhibition mostly above about 38%, no sharp cut-off; inactive = mostly below about 40%;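 also: 0% = agonist challenge alone and 100% = reference antagonist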
TAAR1 antag = human TAAR1 antagonists, primary screen, Fluo-8 calcium fluorescence, CHO RD-HGA16 cells; inhibition, % at 3 µM; 360,000 tested, 1.5% active; antagonist; Trace amine-associated receptor 1 (Homo sapiens), Q96RJ0;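 active = inhibition above a per-plate cutoff, the mean inhibition of test compounds on that plate plus 3 SD, cut at about 49% in these data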;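 also: 0% = DMSO plus EC80 beta-PEA response and 100% = DMSO alone without agonist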
Target sequence (Q96RJ0 whole entry, looked up): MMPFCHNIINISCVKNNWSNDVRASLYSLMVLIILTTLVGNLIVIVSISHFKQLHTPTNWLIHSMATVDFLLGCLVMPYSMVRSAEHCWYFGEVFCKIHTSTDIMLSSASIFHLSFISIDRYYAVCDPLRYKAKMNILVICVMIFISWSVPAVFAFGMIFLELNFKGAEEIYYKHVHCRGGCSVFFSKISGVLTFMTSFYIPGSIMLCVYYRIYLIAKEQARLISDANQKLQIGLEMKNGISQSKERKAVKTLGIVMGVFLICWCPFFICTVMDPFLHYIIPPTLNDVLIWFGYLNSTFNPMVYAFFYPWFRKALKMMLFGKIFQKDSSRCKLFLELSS
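Material: RD-HGA16 CHO cells with stable hTAAR1 and Gα16; Dosing: single nominal final test compound concentration of 3 µM; Schedule: seeding 17-24 h prior, 75-min 37 °C, 30-min RT dye loading; Detection: kinetic Fluo-8 calcium fluorescence measurement; Measure: % inhibition from peak post-agonist over basal fluorescence ratio; Benchmarks: vehicle and agonist controls.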
TAAR1 ag = human TAAR1 agonists, primary screen, Fluo-8 calcium fluorescence, CHO RD-HGA16 cells; Trace amine-associated receptor 1 (Homo sapiens), Q96RJ0; vehicle wells 0%, saturating PEA agonist 100%; activation, % at 3 µM; 360,000 tested, 0.99% active; AID 624467, 2012;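 active = activation above the mean activation of all test compounds in the run plus 3 SD, cut at about 38% in these data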
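System: CHO-derived RD-HGA16 cells with stable Gα16 and human TAAR1. Times: 17-24 h plating, Fluo-8 75 min 37 °C, 30 min RT. Measured by: calcium-sensitive Fluo-8 signal, excitation 470-495, emission 515-575 nm. Read-out basis: % activation relative to PEA EC100 response. Control set: DMSO and PEA EC100. Repeats: no replicates (n 1).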
TAAR1 ag conf = human TAAR1 agonists, retest of hits, confirmation, Fluo-8 calcium fluorescence, CHO RD-HGA16 cells; shares compounds with TAAR1 ag; scaled: DMSO 0%, maximal phenethylamine 100%; activation, % at 3 µM; 2,400 tested, 82% active;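 active = activation above a cutoff set at the run's mean compound activation plus 3 SD, cut at about 39% in these data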
Ga16 ag counter = nonselective calcium mobilization agonists, CHO-Ga16 cells, counter-screen for hTAAR1 agonist project, cell-based, fluorescence, CHO-Ga16 parental line. shares compounds with TAAR1 ag. 2,400 tested, 50% active. activation, % at 3 µM. Fluo-8 calcium fluorescence; normalized to maximal ATP response, DMSO zero. AID 651787, 2012;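 active = activation above the run cutoff, the mean activation over all tested wells plus 3 SD, cut at about 12% in these data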;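 also: 0% = DMSO wells and 100% = maximal ATP response on the peak over basal ratio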
TAAR1 desensitize = TAAR1 desensitization by agonist hits, confirmation, counter-screen for TAAR1 agonist project, cell-based, fluorescence, tachyphylaxis; CHO RD-HGA16 hTAAR1, Fluo-8 calcium, beta-PEA response inhibition; shares compounds with TAAR1 ag; 2,400 tested, 46% active; inhibition, % at 3 µM;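 active = inhibition above the run cutoff, the mean inhibition of all test compounds plus 3 SD, cut at about 49% in these data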;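 also: beta-PEA stimulus applied at its EC80; loss of beta-PEA calcium signal after compound pretreatment read as receptor desensitization; 0% = DMSO with beta-PEA at EC80 and 100% = DMSO alone without agonist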
Ga16 antag count = inhibition of ATP-evoked calcium response in CHO-Ga16 cells, counter-screen for TAAR1 agonist project, cell-based, fluorescence; inhibition, % at 3 µM; shares compounds with TAAR1 ag; AID 651952, 2012; CHO-Ga16 ATP-induced calcium, Fluo-8 fluorescence; 2,400 tested, 39% active;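 active = inhibition above the plate's mean compound inhibition plus 3 SD, computed per plate, cut at about 22% in these data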;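 also: 0% = EC80 ATP with DMSO and 100% = DMSO wells without ATP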
* marks the source's active call; other numbers are inactive results; nt = not tested or not shown. Compounds with a hit are over-represented: about 4.6% of the library has one in this group of screens.

SMILES	CHO parental Ca	OX1R antag-1	GPR7 antag	OX1R antag-2	TAAR1 antag	TAAR1 ag	TAAR1 ag conf	Ga16 ag counter	TAAR1 desensitize	Ga16 antag count
O=C(Nc1ccc(Cl)cc1)C1C2CCCCC21 (stereo not given)	62.5*	31.9	22.6	16.6	59.3*	56.8*	18.3	3.0	7.3	9.0
CCn1c(=O)c(C(=O)NNC(=O)c2ccccc2F)c(O)c2ccccc21	-15.8	-10.0	1.9	13.1	51.9*	101.6*	98.9*	88.6*	56.1*	59.9*
COCCCN(C(=S)Nc1cc(C)cc(C)c1)C(C)c1ccncc1 (stereo not given)	-13.0	-3.0	-7.4	21.8	-19.8	3.8	nt	nt	nt	nt
Cc1[nH]c2ccccc2c1CN1CCc2ccccc2C1	-6.1	2.8	-5.7	6.0	nt	nt	nt	3.8	nt	5.6
O=C(NCCc1ccccc1)c1ccc(Br)o1	-16.9	-8.5	-2.2	12.4	27.3	67.4*	77.3*	3.3	39.9	0.7
COC(=O)c1ccc(CNC(=O)COC(=O)c2cc(Cl)ccc2O)cc1	-25.1	-13.4	nt	1.2	70.2*	62.1*	21.0	5.4	18.8	17.3
O=C(COC(=O)CCC1CCCC1)Nc1ccccc1Br	-2.0	-5.8	nt	-3.5	4.9	4.3	nt	nt	nt	nt
Cc1ccc(C(=O)NNC(=S)NC(=O)c2ccccc2)cc1	33.6*	57.2*	nt	19.7	106.5*	166.5*	136.3*	92.2*	92.7*	79.0*
CCNC(=S)NNC(=O)c1cc(-c2ccc(OC)cc2)nc2ccccc12	-21.7	-21.7	-9.7	10.7	11.1	0.0	nt	nt	nt	nt
Cc1ccc(NC(=O)c2cc3c(CO)cnc(C)c3oc2=Nc2cccc(C(N)=O)c2)cc1	-17.2	-11.1	-7.6	10.7	-21.5	2.1	nt	nt	nt	nt
O=C(c1cc(-c2ccc(Cl)cc2)nc2ccccc12)N1CCC1	-10.7	-19.2	nt	12.6	20.4	2.2	nt	nt	nt	nt
O=C(O)CCC(=O)NCC1OCCc2ccccc21 (stereo not given)	-3.2	5.2	-5.1	21.5	6.9	53.8*	15.9	2.3	13.4	7.8
O=C(Nc1ccc(S(=O)(=O)N2CCOCC2)cc1)c1ccc([N+](=O)[O-])o1	-5.5	3.8	5.8	63.1	-19.9	5.7	nt	nt	nt	nt
C[C@@H]1CCC[C@]2(O[C@H](CCO)C[C@@H](O)[C@@H]2O)O1	-2.8	5.0	nt	24.0	0.2	2.6	nt	nt	nt	nt
Cc1cccc(C(=O)NNC(=S)NC(=O)c2cccs2)c1	33.5*	32.0	7.4	11.9	60.0*	142.3*	120.5*	95.2*	74.7*	53.2*
COc1ccc(C(=O)NCCS(=O)(=O)NCCc2ccccc2)cc1	-24.8	-13.8	nt	6.1	15.8	47.9*	71.6*	1.5	32.9	6.4
COc1cccc(-c2cnc3c(NC=O)cc(-c4ccccc4Oc4ccccc4)cn23)c1	nt	nt	nt	nt	-2.7	0.5	nt	nt	nt	nt
O=C(Nc1cccnc1)c1ccc(-c2cc(Cl)ccc2Cl)o1	-32.3	-29.1	-5.0	11.6	15.3	72.8*	40.2*	42.8*	40.1	19.4
CN(CC(=O)Nc1cccc(F)c1)C(=O)CNS(=O)(=O)c1ccc(N(C)C)c([N+](=O)[O-])c1	-10.0	-16.0	nt	13.3	-5.3	0.1	nt	nt	nt	nt
COc1cc(OC)cc(-c2nnc(NC(=O)Cc3ccc(F)cc3)o2)c1	6.3	-4.6	-7.3	4.2	-15.9	2.6	nt	nt	nt	nt
Cc1ccc(Nc2cc(C)c3c(O)cccc3n2)cc1C	14.4	9.8	6.3	4.1	54.1*	97.9*	96.1*	28.3*	87.4*	24.8*
COc1ccc(/C=C/C(=O)N2CCCc3ccccc32)cc1	-16.0	-5.8	-1.6	35.7	12.4	8.9	nt	nt	nt	nt
Cc1cc(C2=NNC(=NCCc3ccccc3)SC2)c(C)n1-c1c(C)n(C)n(-c2ccccc2)c1=O	-3.1	-26.1	4.7	-0.1	21.3	70.4*	92.6*	2.2	61.9*	2.4
CCCCN1C(=O)C(CC(=O)NC2CC2)CC(C(=O)N(C(C)C)C(C)C)=C1C (stereo not given)	nt	nt	nt	nt	1.6	0.2	nt	nt	nt	nt
O=C(NCCS(=O)(=O)NCCc1ccccc1)c1ccc2c(c1)OCO2	-4.4	-12.7	nt	13.4	nt	nt	nt	0.0	nt	6.8
SMILES	CHO parental Ca	OX1R antag-1	GPR7 antag	OX1R antag-2	TAAR1 antag	TAAR1 ag	TAAR1 ag conf	Ga16 ag counter	TAAR1 desensitize	Ga16 antag count
COc1ccccc1CCNC(=O)C(=O)NCC1OCCN1S(=O)(=O)c1cccs1 (stereo not given)	-5.8	2.9	3.7	33.5	-4.5	71.6*	73.9*	0.8	36.1	15.6
CCOC(=O)c1cn(CC(=O)Nc2cccc(F)c2)nn1	4.7	-3.8	10.5	-4.0	-4.3	4.5	nt	nt	nt	nt
O=C(c1cccc(S(=O)(=O)N2CCN(c3ccccc3)CC2)c1)N1CCN(c2ccccc2O)CC1	-8.1	-9.0	nt	18.4	4.6	-0.6	nt	nt	nt	nt
O=C(NCCc1ccccc1)C(=O)NCC1OCCN1S(=O)(=O)c1cc(F)ccc1F (stereo not given)	-14.7	-13.9	1.9	23.5	42.7	51.7*	69.0*	10.6	57.6*	33.8*
Nc1nonc1-n1nnc(C(=O)N/N=C/c2ccc3c(c2)OCO3)c1-c1ccccc1	-22.4	-17.1	-7.5	29.0	6.9	75.2*	44.6*	26.3*	15.9	10.8
COc1ccccc1OCc1ccc(C(=O)Nc2ccccc2)cc1	-3.8	-12.1	nt	7.5	57.0*	63.0*	46.2*	27.4*	60.3*	37.3*
